Laboratory results taken from publication PMC3158287 (Nature chemical biology, 2011).

How the values were obtained:
ORP4L-Myc-His = target: T1, ORP4L-Myc-His (Homo sapiens, UniProt Q969R2); experiment: [3H]25-OHC charcoal-dextran binding assay, ORP4L-Myc-His
T1 sequence (Q969R2 1-916): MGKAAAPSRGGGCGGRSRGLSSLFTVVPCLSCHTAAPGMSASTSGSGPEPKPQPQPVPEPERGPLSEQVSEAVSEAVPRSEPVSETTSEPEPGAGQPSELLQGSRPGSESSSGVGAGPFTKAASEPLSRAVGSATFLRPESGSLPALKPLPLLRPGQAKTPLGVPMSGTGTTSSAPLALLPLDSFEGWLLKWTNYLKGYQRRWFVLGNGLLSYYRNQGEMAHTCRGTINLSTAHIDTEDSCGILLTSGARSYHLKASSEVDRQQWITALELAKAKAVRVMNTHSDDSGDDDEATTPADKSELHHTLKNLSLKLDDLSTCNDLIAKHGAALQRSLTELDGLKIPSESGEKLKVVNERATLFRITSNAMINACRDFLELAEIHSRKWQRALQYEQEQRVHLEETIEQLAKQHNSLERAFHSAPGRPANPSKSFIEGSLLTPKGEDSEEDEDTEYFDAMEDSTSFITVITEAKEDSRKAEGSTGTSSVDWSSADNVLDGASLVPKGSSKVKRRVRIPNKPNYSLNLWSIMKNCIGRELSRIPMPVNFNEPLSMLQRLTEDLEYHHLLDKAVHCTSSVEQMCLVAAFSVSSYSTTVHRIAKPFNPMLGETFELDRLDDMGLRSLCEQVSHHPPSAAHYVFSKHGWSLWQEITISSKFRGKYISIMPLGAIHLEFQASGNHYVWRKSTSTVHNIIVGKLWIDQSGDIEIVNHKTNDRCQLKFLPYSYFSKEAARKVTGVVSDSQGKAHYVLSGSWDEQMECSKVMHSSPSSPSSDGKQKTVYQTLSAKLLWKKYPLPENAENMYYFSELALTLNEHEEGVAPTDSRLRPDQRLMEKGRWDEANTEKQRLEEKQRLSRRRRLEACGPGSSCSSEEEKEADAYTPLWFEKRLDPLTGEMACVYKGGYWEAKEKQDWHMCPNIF

[1] = tested on: HeLa cells overexpressing wild-type OSBP; experiment: Overexpression-viability assay, wild-type OSBP-Myc-His; format: cell-based, human; settings: 48 h, versus lacZ
[2] = tested on: HeLa cells overexpressing ORP4L; experiment: Overexpression-viability assay, ORP4L-Myc-His; format: cell-based, human; settings: 48 h, versus lacZ
HCT-116 cells = experiment: Suppression of antiproliferative activity by 25-OHC coadministration; format: cell-based, human
Procedure, shortened: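 HCT-116 p21+/+ and p21−/− cells were seeded in 96-well plates and rested 24 h. A time-zero plate was read with CellTiter-Blue (resazurin) after 90 min at 37 °C, fluorescence 544 nm ex / 590 nm em. Serially diluted test compound was added as 4× solution. Viability was re-read at 48 h and GI50 derived. For coadministration, 10 μM 25-OHC was added with test compound at 250 nM or 10 nM.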

OSBP [3] = target: T2, OSBP (Homo sapiens, UniProt P22059); experiment: OSBP localization by immunofluorescence microscopy, HCT-116; format: cell-based; settings: HCT-116 cells, 4 h; 5 μM schweinfurthin A, 10 nM OSW-1, 20 nM cephalostatin 1
T2 sequence (P22059 1-807): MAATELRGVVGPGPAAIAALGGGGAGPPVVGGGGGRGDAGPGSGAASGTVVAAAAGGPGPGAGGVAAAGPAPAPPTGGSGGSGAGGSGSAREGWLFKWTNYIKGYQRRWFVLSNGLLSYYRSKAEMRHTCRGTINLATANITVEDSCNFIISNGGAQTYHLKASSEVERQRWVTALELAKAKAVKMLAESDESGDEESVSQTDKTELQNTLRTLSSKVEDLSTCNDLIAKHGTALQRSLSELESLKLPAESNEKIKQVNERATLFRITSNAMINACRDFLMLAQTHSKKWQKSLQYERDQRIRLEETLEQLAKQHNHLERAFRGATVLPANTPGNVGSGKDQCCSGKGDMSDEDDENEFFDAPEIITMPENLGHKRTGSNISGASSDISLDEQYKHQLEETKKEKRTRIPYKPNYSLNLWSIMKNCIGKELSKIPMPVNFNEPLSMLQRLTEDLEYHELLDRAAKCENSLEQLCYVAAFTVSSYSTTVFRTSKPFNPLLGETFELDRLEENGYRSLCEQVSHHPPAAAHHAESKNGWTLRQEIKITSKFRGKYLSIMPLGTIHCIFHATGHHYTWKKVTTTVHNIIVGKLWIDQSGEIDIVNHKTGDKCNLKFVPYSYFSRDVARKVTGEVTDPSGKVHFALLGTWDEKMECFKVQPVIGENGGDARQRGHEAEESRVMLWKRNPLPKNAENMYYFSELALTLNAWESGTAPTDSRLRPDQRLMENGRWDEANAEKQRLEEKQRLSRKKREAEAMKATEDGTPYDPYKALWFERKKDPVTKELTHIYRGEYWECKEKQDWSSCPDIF
Procedure, shortened: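 Cells on coverslips were grown 72 h, then given test compound or vehicle (4 h for HCT-116). They were fixed 10 min in 3.7% formaldehyde/PBS and permeabilised 5 min in 0.5% Triton X-100. Blocking used Image-iT FX, then 1% BSA/PBS. Rabbit anti-OSBP (N-terminus) and mouse anti-p230 were applied overnight at 4 °C, then Alexa Fluor secondaries for 60 min with Hoechst 33258. Imaging was by confocal microscopy.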

OSBP [4] = target: T2, OSBP; experiment: OSBP protein levels by western blotting; format: cell-based; settings: HCT-116 cells
Procedure, shortened: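 HCT-116 cells were treated with test compound at 50 nM or 10 nM over a time course including 24 h. Some samples also received proteasome inhibitor MG-132 or lactacystin. OSBP was measured by western blotting with polyclonal rabbit anti-OSBP (N-terminus) antibody. Data are n = 3, compared with vehicle-treated cells by two-tailed Student's t-test.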

human cancer cell lines = settings: cited from earlier work

| SMILES | Ki (ORP4L-Myc-His; read-out: Ki, ORP4L-Myc-His, competition with 20 nM [3H]25-OHC, mean ± s.d.) [nM] | Desensitization factor by OSBP overexpression (relative GI30) [1] | Desensitization factor by ORP4L overexpression (relative GI30) [2] | Growth inhibition when administered alone (HCT-116 cells; 10 nM, HCT-116 cells, 48 h) [%] | Effect of 10 μM 25-OHC coadministration on growth inhibition (HCT-116 cells; HCT-116 cells, 250 nM cephalostatin 1 or 10 nM OSW-1) | OSBP localization (OSBP [3]) | Reduction in OSBP protein levels (OSBP [4]; 10 nM, 24 h) | GI50 (half-maximal inhibitory concentration) (human cancer cell lines) | Factor by which affinity for ORP4L is lower than affinity for OSBP (ORP4L-Myc-His; ratio of Ki values ORP4L / OSBP) | Effect of 25-OHC coadministration on antiproliferative activity (HCT-116 cells; HCT-116 and HeLa cell lines) | Effect on OSBP levels (compound alone) (OSBP [4]; 25-OHC 10 μM) |
| --- | --- | --- | --- | --- | --- | --- | --- | --- | --- | --- | --- |
| COc1ccc(C(=O)O[C@H]2[C@H](O[C@@H]3[C@@H](OC(C)=O)[C@H](O[C@H]4C[C@H]5[C@@H]6CC=C7C[C@@H](O)CC[C@]7(C)[C@H]6CC[C@]5(C)[C@@]4(O)[C@H](C)C(=O)CCC(C)C)OC[C@@H]3O)OC[C@@H](O)[C@@H]2O)cc1 [OSW-1] | 54 ± 11 | 2–5 | 2–5 | > 75 | nearly complete desensitization | localize to a perinuclear position that did not localize with p230 | approximately 75% | nanomolar range |  |  |  |
| CC(C)=CCC/C(C)=C/Cc1c(O)cc(/C=C/c2cc(O)c3c(c2)C[C@@H]2C(C)(C)[C@H](O)[C@H](O)C[C@@]2(C)O3)cc1O [schweinfurthin A] |  | 2–5 | 2–5 |  |  | accumulate at perinuclear positions with a large degree of co-localization with the trans-Golgi marker p230 |  | nanomolar range | ~ 40 | desensitized cells to schweinfurthin A, although to a lesser degree | no effect |
